WNV protease inh: inhibitors of WNV NS2B-NS3 protease, primary screen, biochemical, fluorogenic substrate; Genome polyprotein (West Nile virus), P06935; z-score (concentration not given with the values); AID 577, 2007; fluorogenic substrate Ex360/Em465; hits give low values; 65,000 tested, 0.18% active; in the data active = z-score below about -3
AP complement: alternative complement pathway inhibitors, primary screen, biochemical, ELISA, human serum, orthogonally pooled compounds. AID 1235, 2008. inhibition, % at 5 µM. LPS-coated ELISA, C3 deposition; tested in compound mixtures. 62,000 tested, 0.08% active;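 active = inhibition above 30% in each of the two pooled mixtures holding the compound, so the lower value exceeds 30%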
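Test system: human serum alternative complement pathway, C3 deposition on LPS-coated wells; also added: Plate-bound LPS; doses: 5 µM per compound in ten-compound mixtures; schedule: 1 h at 37 °C; detection: Anti-C3 ELISA, OD 450 nm; evaluation: percent inhibition of C3 deposition onto LPS; repeats: two pool placements per compound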
FXIIa mix inh: human factor XIIa inhibitors, primary screen, biochemical, pooled compound mixtures, fluorogenic substrate. purified FXIIa. inhibition, % at 5 µM. 62,000 tested, 0.2% active. AID 684, 2007
FXIa mix inh: FXIa protease inhibitors in compound pools, primary screen, biochemical, 10-compound mixtures. Coagulation factor XI (Homo sapiens), P03951. purified FXIa, fluorogenic substrate, pooled mixtures. inhibition, % at 5 µM. 62,000 tested, 0.19% active. AID 680, 2007;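 also: each value is inhibition by a whole ten-compound pool holding the compound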
Target sequence (P03951 19-387 limits assumed): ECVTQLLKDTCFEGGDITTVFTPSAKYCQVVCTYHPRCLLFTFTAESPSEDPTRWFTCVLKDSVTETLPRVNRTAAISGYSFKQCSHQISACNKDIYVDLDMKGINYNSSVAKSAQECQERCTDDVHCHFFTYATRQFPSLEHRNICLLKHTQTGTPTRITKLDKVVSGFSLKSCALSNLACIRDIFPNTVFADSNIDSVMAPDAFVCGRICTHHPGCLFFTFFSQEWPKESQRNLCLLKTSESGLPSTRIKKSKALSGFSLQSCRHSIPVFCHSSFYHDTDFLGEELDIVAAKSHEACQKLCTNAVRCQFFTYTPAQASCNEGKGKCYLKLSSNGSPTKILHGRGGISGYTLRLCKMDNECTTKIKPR
Target sequence (P03951 388-625 limits assumed): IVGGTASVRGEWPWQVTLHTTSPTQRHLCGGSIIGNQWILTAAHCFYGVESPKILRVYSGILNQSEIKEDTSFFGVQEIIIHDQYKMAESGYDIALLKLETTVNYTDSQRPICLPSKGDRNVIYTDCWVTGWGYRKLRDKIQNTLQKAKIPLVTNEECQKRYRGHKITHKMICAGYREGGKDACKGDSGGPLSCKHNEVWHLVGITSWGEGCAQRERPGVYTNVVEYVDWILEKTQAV
CatG inh: human cathepsin G inhibitors, primary screen, biochemical, pooled compound mixtures, AMC fluorescence. P08311. purified enzyme, AMC-tetrapeptide fluorescence. inhibition, % at 5 µM (by protocol). 62,000 tested, 0.2% active;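 active = inhibition above 20% in each of the two mixture wells holding the compound; inactive = inhibition of 20% or less in either well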
C1s inh: complement C1s protease inhibitors, primary screen, biochemical, 10-compound mixtures. mean inhibition % of two 10-compound mixtures (hits give high values), % at 5 µM (by protocol). 62,000 tested, 0.16% active. purified C1s, fluorogenic AMC substrate, pooled mixtures. AID 538, 2006;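 active = inhibition above 20% in each of the two 10-compound mixture wells holding the compound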
Of the large screens only hits and unclear results are named; the others gave an inactive call. This is a sample that favours compounds with a hit; in the whole collection about 0.85% have one here. Rule as the data show it, unless noted: active = inhibition above about 20% (passing the limit was not always enough); inactive = the rest.

COc1ccc2[nH]c(C(=O)O)c(CCNC(C)=O)c2c1	WNV protease inh -4.1
O=C(Nc1ccc2oc(=O)ccc2c1)c1cccnc1	C1s inh 23
CC(C)(C)NCCCCOc1ccc(F)cc1	FXIIa mix inh 26
O=S(=O)(Nc1ccc2nc(C(F)(F)F)[nH]c2c1)c1ccccc1	none
CCCCNC(=O)c1nc2ncc(Br)cn2n1	FXIa mix inh 25
Cc1cccc(NC(=O)CCN2CCOCC2)c1	AP complement 38
COc1ccc(C(=O)N2CCSC2=S)cc1OC	none
CCOc1cccc(C2C(C(=O)c3ccc(C)o3)=C(O)C(=O)N2c2nccs2)c1 (stereo not given)	none
Cc1ccc(-n2c(SCC(=O)N3CCCC3)nc3c(c2=O)SCC3)cc1	C1s inh 21
CN(C)/C=C1/Sc2ccccc2C1=O	WNV protease inh -4.1
CC(C)n1c(-c2cccnc2)nc2cnccc21	WNV protease inh -9.4
COC(=O)c1sc(N2C(=O)C(O)=C(C(=O)c3ccc(C)o3)C2c2ccc(F)cc2)nc1C (stereo not given)	FXIa mix inh 40, CatG inh 59
COc1ccccc1N(CC(=O)NC1CCCC1)C(=O)CCC(=O)Nc1cc(C)on1	none
O=C(c1ccco1)N1CCN=C1SCc1ccccc1Cl	none
Cn1c(=O)[nH]c(=O)c2c1nc(Br)n2CC(O)c1ccccc1 (stereo not given)	AP complement 42
Nc1ccc(S(=O)(=O)Nc2ccccn2)cc1	WNV protease inh -3.1
O=C(Nc1cccc(NC(=O)c2cccnc2)c1)c1cccnc1	none
COc1ccc(-n2c(SCC(=O)N3CCN(c4ccccc4)CC3)nc3c(c2=O)SCC3)cc1	none
COc1cccc(-c2noc(-c3cccs3)n2)c1	FXIIa mix inh 31
Cc1cc(Oc2ccccc2)nc(OCC#N)n1	FXIIa mix inh 38
O=C(NCc1cccs1)C1CCCN(S(=O)(=O)c2cnc[nH]2)C1 (stereo not given)	none
O=C(NC1=NCCS1)c1cccc(S(=O)(=O)N2CCCCC2)c1	none
CCOC(=O)Cc1nnc(NC(=O)C(CC)Sc2nnc3c4ccccc4n(C)c3n2)s1 (stereo not given)	C1s inh 22
CNC(=O)CN(C1CCCCC1)S(=O)(=O)c1ccc(OC)c(Cl)c1	FXIIa mix inh 48
CCN(CC)c1ccc(NC(=O)CC2Oc3ccccc3NC2=O)c(C)c1 (stereo not given)	none
O=C(NCc1ccc2c(c1)OCO2)c1cc2ncc(Br)cn2n1	none
CCOc1ccccc1N(CC(=O)NC1CCCC1)C(=O)CCC(=O)Nc1cc(C)on1	WNV protease inh -8.6
COc1ccccc1Nc1nc(-c2cccs2)cs1	C1s inh 58
Cn1c(SCCOc2ccc(Cl)cc2)nnc1-c1ccncc1	none
O=C(O)CSCc1ccc(Cl)cc1	FXIIa mix inh 65
COc1ccccc1-c1cc(C(F)(F)F)nc(N2CCN(c3ccccc3)CC2)n1	none
Cc1csc(SCC(=O)N2CCCC2)n1	none
Nc1nncn1C(=O)c1cccs1	CatG inh 22
COc1ccccc1-c1cc(C(F)(F)F)nc(N2CCOCC2)n1	FXIa mix inh 22
O=C(COC(=O)C12CC3CC(CC(C3)C1)C2)N1CCN(S(=O)(=O)c2ccccc2)CC1	FXIa mix inh 37
O=S(=O)(c1ccc(F)cc1)N(CCO)CC(O)Cn1c2ccccc2c2ccccc21 (stereo not given)	WNV protease inh -4.1
Cc1ccc(NS(=O)(=O)c2cc(C(=O)N3CCOCC3)ccc2C)cc1C	C1s inh 21
COc1ccc(S(=O)(=O)N(CC(=O)NC2CC2)C2CCCCC2)cc1Cl	none
CC(O)c1n(C)c(Cl)c[n+]1C (stereo not given)	none
O=C(C1COc2ccccc2O1)N1CCc2ccccc21 (stereo not given)	none
COc1ccc(OC)c(Nc2nc(-c3cccs3)cs2)c1	none
O=C(Cn1c(CN2CCCCC2)nc2ccccc2c1=O)Nc1ccccc1	AP complement 36
Nc1nc(NC(=O)c2cccs2)nn1-c1ccccc1	none
CCCOc1cccc(NC(=O)c2cc(C)oc2C)c1	none
COCCn1c(=S)[nH]c2ncccc2c1=O	FXIa mix inh 38
Cc1csc(CCc2nc(C)cs2)n1	FXIIa mix inh 22
CCOC(=O)C1CCN(CCC(=O)Nc2cccc(Cl)c2)CC1	FXIIa mix inh 35
Fc1ccc(-c2cc(C(F)(F)F)nc(N3CCCCC3)n2)cc1	FXIIa mix inh 21
O=C(Cn1c(CN2CCCCC2)nc2ccccc2c1=O)NC1CCCCC1	none
CC1CCN(c2nc(-c3ccccc3)cc(C(F)(F)F)n2)CC1	none
COCCCn1c(=S)[nH]c2ncccc2c1=O	none
O=C1NCCN1Cc1ccccc1F	none
COc1ccc2c3c(cccc13)NN=C2C	WNV protease inh -4.5
COC(=O)c1c(NC(=O)C2CC2)sc2c1CCCC2	WNV protease inh -3.6
O=S(=O)(Nc1ccc2nc(-c3ccc(Br)o3)[nH]c2c1)c1ccccc1	FXIIa mix inh 28
O=C(c1ccco1)N1CCN=C1SCc1c(F)cccc1Cl	FXIa mix inh 29
COc1ccc(C(=O)SC2=NCCS2)cc1OC	C1s inh 24
CCn1cc(C(=O)NC2CCCC2)c(=O)c2cc(S(=O)(=O)N3CCOCC3)ccc21	none
C=C(C)c1cccc(C(C)(C)NC(=O)N2CC(C)OC(C)C2)c1 (stereo not given)	FXIIa mix inh 22
c1ccc(N2CCCCC2)c(NC2=NCCC2)c1	none
CN(CCNC(=O)c1cccc(N2CCCC2=O)c1)Cc1ccccc1	FXIIa mix inh 24
COc1cc2cc(C(c3nnnn3C3CCCC3)N3CCCCC3)c(=O)[nH]c2cc1OC (stereo not given)	AP complement 31
COc1cc2cc(C(c3nnnn3C3CCCC3)N3CCCCCC3)c(=O)[nH]c2cc1OC (stereo not given)	none
C=CCOc1cccc(C2c3c(oc4ccc(F)cc4c3=O)C(=O)N2CCCN2CCOCC2)c1 (stereo not given)	AP complement 34
CCN(CC)c1ccc(NC(=O)C2CCCN(S(=O)(=O)c3cnc[nH]3)C2)c(C)c1 (stereo not given)	none
CCOC(=O)N1CCN(C(=O)CCCn2nc(C)c3sc4ccccc4c3c2=O)CC1	none
COc1ccc(CCNC(=O)CSc2nnc(-c3ccc(F)cc3)o2)cc1OC	WNV protease inh -6.1
Cn1c2ccccc2c2nn(-c3ccccc3)c(=O)cc21	WNV protease inh -3.5 (no result: AP complement, FXIIa mix inh, FXIa mix inh, CatG inh, C1s inh)
COc1ccc(CCNC(=O)CSc2nnc(CNc3ccc(Cl)cc3)o2)cc1OC	none

Screening results as filed in PubChem.
